Consider 26 compounds from ChEMBL document CHEMBL5104204, “Synthesis and in vitro anticancer evaluation of novel flavonoid-based amide derivatives as regulators of the PI3K/AKT signal pathway for TNBC treatment” (RSC Med Chem, 2022).

What all share (format): functional, cell-based
Test [1] deals with MCF7. In words: Antitumor activity against human MCF7 cells assessed as inhibit cell proliferation incubated for 72 hrs by CCK-8 assay. The settings on record: MCF7, 72 h. The essentials:
(§1)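 CCK8 viability readout. Culture media: HCC1937, A549, HeLa and GTL-16 in RPMI 1640; MDA-MB-231, MCF-7 and HepG2 in high-glucose DMEM; all with 10% FBS and penicillin/streptomycin, 37 °C, 5% CO2. 4×10^3–6×10^3 cells/well, 24 h, then compounds in serum-free medium, 72 h at 37 °C. 10% CCK8, 2 h, OD 450/630 nm. Five wells per group; IC50 from inhibition rate; three independent experiments, mean ± SD.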

The subject of test [2] is HeLa. The test is described as follows: Antitumor activity against human HeLa cells assessed as inhibit cell proliferation incubated for 72 hrs by CCK-8 assay. The essentials: as §1
In test [3] the test system is GTL 16 cell line. The test is described as follows: Antitumor activity against human GTL 16 cell line assessed as inhibit cell proliferation incubated for 72 hrs by CCK-8 assay. The note with it: GTL 16, 72 h. The essentials:
as §1

Test [4] relates to HCC1937. The test is described as follows: Antitumor activity against human HCC1937 cells assessed as inhibit cell proliferation incubated for 72 hrs by CCK-8 assay. The note with it: HCC1937, 72 h. The essentials: as §1
Test [5] concerns MDA-MB-231. In words: Antitumor activity against human MDA-MB-231 cells assessed as inhibit cell proliferation incubated for 72 hrs by CCK-8 assay. The settings on record: MDA-MB-231, 72 h. The essentials:
as §1

For test [6], the system named is HepG2. The test is described as follows: Antitumor activity against human HepG2 cells assessed as inhibit cell proliferation incubated for 72 hrs by CCK-8 assay. The settings on record: HepG2, 72 h. The essentials: as §1
The test system of test [7] is A549. The test is described as follows: Antitumor activity against human A549 cells assessed as inhibit cell proliferation incubated for 72 hrs by CCK-8 assay. The settings on record: A549, 72 h. The essentials: as §1

Where only a bound is given, the exact number is not on record here.

With `O=C(Nc1cccc(-c2oc3cc(-c4ccc(F)cc4)ccc3c(=O)c2O)c1)c1ccc(Br)cc1`, the IC50 turned out to be 24 µM in test [1]; 9.74 µM in test [2]; 25.4 µM in test [3]; 8.63 µM in test [4]; 24.9 µM in test [5]; 13.9 µM in test [6]. For the same compound, the IC50 in test [7] amounted to 13.5 µM.
Take `Cc1ccccc1C(=O)Nc1cccc(-c2oc3cc(-c4ccc(F)cc4)ccc3c(=O)c2O)c1`: the IC50 in test [1] came to 2.28 µM; in test [2] it was 11.9 µM; in test [3], 24.8 µM; in test [4], 9.9 µM; in test [5] it was 4.91 µM; in test [6], 19.4 µM. Besides, the IC50 in test [7] is 17.6 µM.
For `O=C(Nc1cccc(-c2oc3cc(-c4ccc(F)cc4)ccc3c(=O)c2O)c1)c1ccc([N+](=O)[O-])cc1`, the IC50 in test [1] was determined as 3.97 µM; in test [2] it was 12.3 µM; in test [3] it was 18.2 µM; in test [4], 5.64 µM; in test [5], 14.7 µM; in test [6] it was 1.86 µM. The IC50 in test [7] came to 2.44 µM.
`COc1cc(OC)cc(C(=O)Nc2cccc(-c3oc4cc(-c5ccc(F)cc5)ccc4c(=O)c3O)c2)c1`: the half-maximal inhibitory concentration (IC50) amounted to 3.47 µM in test [1]; 2.7 µM in test [2]; 19.6 µM in test [3]; 6.25 µM in test [4]; 4.04 µM in test [5]; 23.5 µM in test [6]. Besides, the IC50 in test [7] stood at 2.39 µM.
In the case of `Cc1cc(C)cc(C(=O)Nc2cccc(-c3oc4cc(-c5ccc(F)cc5)ccc4c(=O)c3O)c2)c1`, the half-inhibitory concentration (IC50) in test [1] was found to be 20.4 µM; in test [2], 5.54 µM; in test [3], 13.5 µM; in test [4], 4.86 µM; in test [5], 11.9 µM; in test [6], 13.4 µM. The half-inhibitory concentration (IC50) in test [7] was determined as 3.74 µM.
With `N#Cc1ccc(C(=O)Nc2cccc(-c3oc4cc(-c5ccc(F)cc5)ccc4c(=O)c3O)c2)cc1`, the IC50 in test [1] was determined as 2.66 µM; in test [2], 23.3 µM; in test [3] it was 31.8 µM; in test [4], 2.99 µM; in test [5] it was 11.6 µM; in test [6], 7.11 µM. Moreover, the 50% inhibitory concentration (IC50) in test [7] worked out at 2.36 µM.
`O=C(Nc1cccc(-c2oc3cc(-c4ccc(F)cc4)ccc3c(=O)c2O)c1)c1ccc(F)cc1F`: the IC50 is 13.5 µM in test [1]; 10.7 µM in test [2]; 9.64 µM in test [3]; 6.98 µM in test [4]; 11.2 µM in test [5]; 26.4 µM in test [6]. Also, the IC50 in test [7] was 20.5 µM.
On to `COc1ccc(C(=O)Nc2cccc(-c3oc4cc(-c5ccc(F)cc5)ccc4c(=O)c3O)c2)c(F)c1`, for which the IC50 was determined as 20 µM in test [1]; 16.1 µM in test [2]; 15.3 µM in test [3]; 24.4 µM in test [4]; 17.6 µM in test [5]; 45.3 µM in test [6]. Moreover, the IC50 in test [7] came out at 40 µM.
For `COc1cccc(C(=O)Nc2cccc(-c3oc4cc(-c5ccc(F)cc5)ccc4c(=O)c3O)c2)c1`, the IC50 in test [1] came to 15.3 µM; in test [2], 5.65 µM; in test [3], 12.5 µM; in test [4], 18.9 µM; in test [5], 9.16 µM; in test [6], 9.95 µM. In addition, the IC50 in test [7] was 10.8 µM.
Take `COc1ccc(C(=O)Nc2cccc(-c3oc4cc(-c5ccc(F)cc5)ccc4c(=O)c3O)c2)cc1`: the IC50 in test [1] is 6.25 µM; in test [2], 4.82 µM; in test [3], 21.1 µM; in test [4], 5.49 µM; in test [5] it was 16.5 µM; in test [6] it was 8.42 µM. Moreover, the 50% inhibitory concentration (IC50) in test [7] stood at 8.7 µM.
Take `O=C(Nc1cccc(-c2oc3cc(-c4ccc(F)cc4)ccc3c(=O)c2O)c1)c1ccccc1F`: the IC50 is 7.57 µM in test [1]; 5.63 µM in test [2]; 17.4 µM in test [3]; 10.8 µM in test [4]; 7.24 µM in test [5]; 10.1 µM in test [6]. The IC50 in test [7] stood at 4.41 µM.
For `O=C(Nc1cccc(-c2oc3cc(-c4ccc(F)cc4)ccc3c(=O)c2O)c1)c1ccc(Cl)cc1`, the IC50 in test [1] is 4.73 µM; in test [2], 3.67 µM; in test [3] it was 9.14 µM; in test [4] it was 4.03 µM; in test [5], 12.8 µM; in test [6], 11 µM. The IC50 in test [7] is 10.8 µM.
Take `CCc1ccc(C(=O)Nc2cccc(-c3oc4cc(-c5ccc(F)cc5)ccc4c(=O)c3O)c2)cc1`: the IC50 in test [1] was 22.8 µM; in test [2], 21 µM; in test [3], 24.6 µM; in test [4] it was 13.2 µM; in test [5], 9.07 µM; in test [6] it was 20.6 µM. Also, the IC50 in test [7] was determined as 18.5 µM.
As to `COc1ccccc1C(=O)Nc1cccc(-c2oc3cc(-c4ccc(F)cc4)ccc3c(=O)c2O)c1`, the IC50 in test [1] turned out to be 2.1 µM; in test [2], 14.1 µM; in test [3] it was 6.37 µM; in test [4], 9.05 µM; in test [5], 5.11 µM; in test [6], 14.5 µM. Moreover, in test [7], the IC50 was 11.7 µM.
In the case of `O=C(Nc1cccc(-c2oc3cc(-c4ccc(F)cc4)ccc3c(=O)c2O)c1)c1ccc(F)cc1`, the concentration for half-maximal inhibition (IC50) in test [1] worked out at 8.59 µM; in test [2] it was 5.35 µM; in test [3], 14.6 µM; in test [4] it was 14.2 µM; in test [5], 16 µM; in test [6], 9.28 µM. In addition, in test [7], the IC50 amounted to 6.93 µM.
For the compound `O=C(Nc1cccc(-c2oc3cc(-c4ccc(F)cc4)ccc3c(=O)c2O)c1)c1ccc(-c2ccccc2)cc1`, the IC50 was 38.5 µM in test [1]; greater than 100 µM in test [2]; 44.1 µM in test [4]; 63.2 µM in test [5]; 88.5 µM in test [6]; greater than 100 µM in test [7].
Turning to `O=C(Nc1cccc(-c2oc3cc(-c4ccc(F)cc4)ccc3c(=O)c2O)c1)c1cc(F)cc(F)c1`, the IC50 was 2.49 µM in test [1]; 3.38 µM in test [2]; 7.41 µM in test [3]; 2.07 µM in test [4]; 2.44 µM in test [5]; 4.96 µM in test [6]. Moreover, the IC50 in test [7] came to 7.62 µM.
Consider `CCCc1ccc(C(=O)Nc2cccc(-c3oc4cc(-c5ccc(F)cc5)ccc4c(=O)c3O)c2)cc1`, for which the IC50 is 36.8 µM in test [1]; 8.79 µM in test [2]; 20.4 µM in test [3]; 15.3 µM in test [4]; 32.2 µM in test [5]; 51.5 µM in test [6]. Besides, the IC50 in test [7] was found to be 47.6 µM.
With `Cc1ccc(C(=O)Nc2cccc(-c3oc4cc(-c5ccc(F)cc5)ccc4c(=O)c3O)c2)cc1`, the IC50 in test [1] turned out to be 2.4 µM; in test [2], 6.19 µM; in test [3], 12.9 µM; in test [4] it was 7.11 µM; in test [5] it was 4.35 µM; in test [6], 2.32 µM. Besides, in test [7], the IC50 came out at 6.91 µM.
With `Cc1cccc(C(=O)Nc2cccc(-c3oc4cc(-c5ccc(F)cc5)ccc4c(=O)c3O)c2)c1`, the IC50 amounted to 7.85 µM in test [1]; 6.65 µM in test [2]; 10.9 µM in test [3]; 8.03 µM in test [4]; 2.84 µM in test [5]; 13.5 µM in test [6]. Further, the IC50 in test [7] stood at 16.4 µM.
Take `O=C(Nc1cccc(-c2oc3cc(-c4ccc(F)cc4)ccc3c(=O)c2O)c1)c1ccc(C(F)(F)F)cc1`: the IC50 in test [1] was 32.6 µM; in test [2], 17.4 µM; in test [3], 33 µM; in test [4], 7.35 µM; in test [5], 29.4 µM; in test [6], 42.7 µM. Further, the IC50 in test [7] worked out at 19.4 µM.
Take `O=C(Nc1cccc(-c2oc3cc(-c4ccc(F)cc4)ccc3c(=O)c2O)c1)c1cccc(F)c1`: the IC50 worked out at 5.77 µM in test [1]; 8.78 µM in test [2]; 15.8 µM in test [3]; 6.59 µM in test [4]; 2.51 µM in test [5]; 15.5 µM in test [6]. The IC50 in test [7] was 15.4 µM.
Turning to `O=C(Nc1cccc(-c2oc3cc(-c4ccc(F)cc4)ccc3c(=O)c2O)c1)c1ccc(Br)cc1F`, the IC50 is greater than 100 µM in test [6] and 46.1 µM in test [7].
On to `O=C(Nc1cccc(-c2oc3cc(-c4ccc(F)cc4)ccc3c(=O)c2O)c1)c1cnc(Cl)nc1Cl`, for which the IC50 in test [6] and in test [7] was greater than 100 µM throughout.
For the compound `O=c1[nH]cc(F)c(=O)[nH]1` [FLUOROURACIL], the IC50 in test [1] came to 4.42 µM; in test [2] it was 1.94 µM; in test [3], 0.84 µM; in test [4], 25.9 µM; in test [5], 7.75 µM; in test [6], 2.88 µM. The IC50 in test [7] was 2.65 µM.
In the case of `Cc1cc(C(=O)Nc2cccc(-c3oc4cc(-c5ccc(F)cc5)ccc4c(=O)c3O)c2)ccc1F`, the IC50 in test [1] amounted to 7.71 µM; in test [2], 18.9 µM; in test [3] it was 12.1 µM; in test [4] it was 5.42 µM; in test [5], 7.44 µM; in test [6] it was 9.54 µM. Besides, the IC50 in test [7] was determined as 11.5 µM.
